CSC inhib: cancer stem cell inhibition | inhibition, % at 7.5 µM | cancer stem cell-like cells viability, luminescence | AID 2717 | 300,000 compounds, 1.1% hits; in the data active means inhibition above about 75%; tested in HMLE shEcad cells
PREPL inh: inhibitors of human prolyl oligopeptidase-like enzyme PREPL | 320,000 compounds, 0.68% hits | inhibition, % at 5.96 µM | AID 2751 | Q4J6C6 | recombinant PREPL, fluorescence polarization activity-based probe; in the data active means inhibition above about 43%
Target sequence (Q4J6C6 whole entry, looked up): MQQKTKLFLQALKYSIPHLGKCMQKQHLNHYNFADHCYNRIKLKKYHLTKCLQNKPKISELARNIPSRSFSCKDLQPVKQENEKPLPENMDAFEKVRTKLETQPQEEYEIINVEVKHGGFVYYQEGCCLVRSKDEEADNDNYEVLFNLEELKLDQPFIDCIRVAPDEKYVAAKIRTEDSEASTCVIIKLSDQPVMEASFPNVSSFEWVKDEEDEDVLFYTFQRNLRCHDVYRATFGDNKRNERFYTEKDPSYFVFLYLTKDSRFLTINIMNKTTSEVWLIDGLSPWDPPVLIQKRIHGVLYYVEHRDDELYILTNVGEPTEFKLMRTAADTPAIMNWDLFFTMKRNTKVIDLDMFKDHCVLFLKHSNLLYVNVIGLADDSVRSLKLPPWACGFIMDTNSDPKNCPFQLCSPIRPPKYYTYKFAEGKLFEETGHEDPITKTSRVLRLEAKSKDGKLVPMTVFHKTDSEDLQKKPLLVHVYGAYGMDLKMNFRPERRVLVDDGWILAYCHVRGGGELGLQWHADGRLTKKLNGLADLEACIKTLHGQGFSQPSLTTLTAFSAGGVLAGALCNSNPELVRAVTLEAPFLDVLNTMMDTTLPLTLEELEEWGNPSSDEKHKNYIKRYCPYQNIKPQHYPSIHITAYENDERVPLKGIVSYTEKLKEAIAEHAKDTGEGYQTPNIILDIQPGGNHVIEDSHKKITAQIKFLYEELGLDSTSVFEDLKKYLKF
T cruzi repl: T. cruzi replication inhibition; 300,000 compounds, 1.4% hits; T. cruzi beta-gal in NIH3T3, luminescence, 90 h; inhibition, % (no concentration beside the values);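 active means mean inhibition across valid replicates above about 55%, limit read from the data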;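 further: signal also drops with host cell toxicity which is not excluded here; higher percent means less beta-gal luminescence so fewer parasites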
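compound dosing = single 50 nL compound addition per well in DMSO | material = NIH/3T3 host cells with β-galactosidase reporter T. cruzi | input = 5,000 host fibroblasts per well | timing = ≥90 h infection period, 3 h prior cell attachment | read-out basis = percent inhibition of parasite-derived β-gal signal | detection = GalScreen β-gal luminescence, detergent lysis, 60 min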
CHOP inh: blocks CHOP induction under ER stress; inhibition, % at 10 µM; CHO-K1 CHOP-promoter luciferase, tunicamycin-induced, 15-18 h; 220,000 compounds, 3.8% hits;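 active means compounds that reduced the stress-induced luciferase reporter signal by more than about 70% of percent inhibition, limit read from the data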
NR3A LBD binder: modulators (binders) of human NR3A ligand-binding domain. NR3A LBD differential scanning fluorimetry, Tm shift; 0% = protein alone, 100% = glycine-bound protein. Tm shift relative to glycine control, % at 25 µM. 340,000 compounds, 2.5% hits;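 active means melting temperature shift of at least 10% of the positive control shift, at one fixed dose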
Beta apoptosis: beta cell apoptosis inhibition; INS-1E cytokine-induced death, ATP luminescence, 48 h; percent of positive-control rescue, neutral wells zero; protection from apoptosis, % (test concentration not listed); 300,000 compounds, 0.8% hits;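 active means Every replicate reaches about 75%, or at least half do and their mean reaches it too, limit read from the data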;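 further: higher means more ATP so stronger rescue from cytokine killing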
A number is an active result; - = inactive; ? = inconclusive; . = not tested or not shown. Compounds with a hit are over-represented: about 6.7% of the library has one in this group of screens.

SMILES	CSC inhib	PREPL inh	T cruzi repl	CHOP inh	NR3A LBD binder	Beta apoptosis
Cc1cccc(N2CCN(c3nc(C)cc(C)c3C#N)CC2C)c1 (centres undefined)	-	-	65	.	-	-
Cc1ccc(O)c(C2=Nc3ccccc3N=C(c3ccco3)C2)c1	-	-	-	87	-	-
COc1cccc2sc(=NC(=O)CS(=O)(=O)c3ccc(Cl)cc3)n(C)c12	-	-	60	.	.	.
CCc1c(C)c(C#N)c2nc3ccccc3n2c1Cl	.	.	-	110.0	.	.
CC1=CC(C)(C)N(S(=O)(=O)c2ccc(F)cc2)c2ccc(C)cc21	87	-	-	.	-	-
CCN(CC)S(=O)(=O)c1ccc(OC)c(NC(=O)COc2ccc3c(C)cc(=O)oc3c2)c1	-	-	-	-	11.4	-
CCOc1ccccc1NC(=O)CN(c1ccc(OC)cc1)S(=O)(=O)c1c(C)[nH]c(=O)[nH]c1=O	-	-	-	.	-	-
C=CCn1c(N)cc(=O)nc1SC(C)C(=O)Nc1ccc(C(=O)OCC)cc1 (centres undefined)	-	-	-	.	14.5	-
O=C(NNC(=O)c1ccccc1[N+](=O)[O-])c1csc(N2CCOCC2)n1	-	-	-	.	-	-
Cc1cc(C)c(C)c(N=Nc2nc3ccccc3n2C)c1C	-	-	-	-	19	-
COc1ccccc1N1CCN(CCCNC(=O)C2CCCN(c3ncnc4c3nc3n4CCCCC3)C2)CC1 (centres undefined)	-	-	-	.	-	-
c1ccc2c(c1)Nc1cc3ccccc3cc1S2	-	-	-	-	-	-
COc1ccc(C(=O)N/C(=C\c2ccco2)C(=O)NC2CCS(=O)(=O)C2)cc1 (centres undefined)	-	-	-	-	-	-
C/C=C/c1ccc(OCC(=O)OCc2csc(Nc3ccc(C)cc3)n2)c(OC)c1	-	-	-	-	-	-
O=[N+]([O-])c1ccc(/C=N/Nc2ncc(-c3ccccc3)cn2)cc1	.	.	-	-	-	.
O=C(Cn1cnc2c(cnn2-c2ccc(Cl)cc2)c1=O)N1CCN(c2ccccc2)CC1	-	-	-	91	-	-
CCCCOc1ccc(/C=C/C(=O)OCC(=O)NC(=O)NCC(C)C)cc1OCC	-	-	-	71.8	-	-
Brc1ccc(Nc2nc3ccccc3n3nnnc23)cc1	-	-	-	-	.	-
CN(CC(=O)Nc1ccccc1C(F)(F)F)C(=O)CN1C(=O)C2CCCCC2C1=O (centres undefined)	-	-	-	.	-	-
COCCN(CC(=O)Nc1cccc(C)c1C)C(=O)c1oc2c(Cl)cccc2c1C	-	-	.	.	-	-
CC(/C=N/NC(=O)c1cc(-c2cccs2)[nH]n1)=C\c1ccccc1	.	-	-	91	11	-
NS(=O)(=O)c1ccc(NC(=O)c2cc(-c3cccs3)nc3ccccc23)cc1	-	-	-	-	-	-
CCCn1c(SCC(=O)N(C)C2CCS(=O)(=O)C2)nc2sc3c(c2c1=O)CCC3 (centres undefined)	-	-	.	.	-	-
CCOC(=O)c1c(C)[nH]c(C(=O)N/N=C\c2ccccc2O)c1C	79	-	-	-	17	77
O=C(c1cc(-c2ccncc2)nc2ccc(Br)cc12)N1CCN(Cc2ccc3c(c2)OCO3)CC1	-	-	79.3	-	-	-
SMILES	CSC inhib	PREPL inh	T cruzi repl	CHOP inh	NR3A LBD binder	Beta apoptosis
CC(=O)Nc1ccc(S(=O)(=O)N2CCN(c3cc(C)ccc3C)CC2)cc1	-	-	-	75	-	-
Cc1cnn(C(=S)NCc2ccc(Cl)cc2)c1	-	-	-	74	-	-
COc1cccc(/C=N/Nc2nc(Nc3ccccc3)nc(-n3nc(C)cc3C)n2)c1O	-	-	-	87	-	135
Nc1cc(C(=O)OCC(=O)N2CCC(Cc3ccccc3)CC2)ccc1Cl	.	-	.	.	-	-
Cc1ccc(C(=O)OCC(=O)Nc2ccc(N(C)C)cc2)cc1NC(=O)c1ccco1	-	-	-	-	15	-
O=C(COc1ccccc1)NC(=S)Nc1cccc([N+](=O)[O-])c1	-	-	-	-	-	.
CCOc1ccc(/C=N/n2c(COc3ccccc3)n[nH]c2=S)cc1OC	-	-	-	.	15	-
CCCc1nnc(NS(=O)(=O)c2ccc(OC)cc2)s1	-	-	-	-	10.1	.
CN(CC(=O)Nc1ccc(F)c(F)c1F)c1cnccn1	-	-	64	74	.	-
CCOc1ccccc1NC(=O)NCCc1c[nH]c2ccccc12	-	-	-	.	-	-
COc1ccc(C(=O)N/N=C(\c2ccccc2)c2ccccn2)cc1	-	-	?	-	-	113
CCOc1cc(S(=O)(=O)n2cc(-c3ccc(F)cc3)c(N)n2)cc(OCC)c1OCC	-	-	-	74	-	-
CCCNc1nc(Nc2ccc(C)cc2)nc(N2CCCC2)n1	-	-	-	70	-	-
Cc1ccc(CNC(=O)Cn2c(=O)n(CC(=O)N3CCCCC3)c(=O)c3sccc32)cc1	-	-	-	.	-	-
Cc1ccc2oc(/N=C(\N)NC(=O)C3CC3)nc2c1	-	-	-	-	-	-
CC1CCC(C(C)C)C(OCC(O)CNC(C)(C)C)C1 (centres undefined)	-	-	-	-	-	-
CCOC(=O)CC1COCCN1C(=O)CCc1nnc(-c2ccsc2)o1 (centres undefined)	-	-	-	-	-	-
O=C(O)CSc1nc(-c2ccc(Cl)cc2)nc2c1oc1ccccc12	-	-	-	74	-	-
CC(CN1CCCCC1)OC(=O)c1ccc(Cl)cc1 (centres undefined)	-	-	-	-	-	-
CCOC(=O)c1c(NC(=O)c2ccccc2)sc2c1CCc1ccccc1-2	-	-	-	-	-	-
O=C(Nc1cccc(Cl)c1)Nc1cc(S(=O)(=O)N2CCCCC2)ccc1Cl	86.6	-	54.7	86.8	11.3	-
CC[C@@H]1CC=C[C@H]2[C@H]1C(=O)N(Cc1ccccc1)[C@H]2c1ccc(C(F)(F)F)cc1	-	-	-	-	12	-
Cc1nn(-c2ccccc2Cl)c(Cl)c1/C=N/Nc1cccc(C(=O)O)c1	-	-	-	-	10	-
COc1ccc(NC(=O)COC(=O)C2CCN(S(=O)(=O)c3cccs3)CC2)cc1	-	-	-	78	-	-
